Measured values: ChEMBL document CHEMBL5303300, “EUbOPEN Chemogenomics Library - Multiplex” (2023)
Values joined by “and” are separate entries in the source; they are usually repeats but may differ in a detail not shown here. Equal entries are not always repeated.

Assays:
U2OS = experiment: Multiplex assay against U2OS; type: toxicity, cell-based; settings: human, number of replicates 2
Procedure, shortened: (§1)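 Four dyes were applied at seeding to live cells: Hoechst33342, BioTracker Green Microtubule Cytoskeleton Dye, MitoTracker Red and Annexin V Alexa Fluor 680. Imaging after compound addition used a CQ1 microscope at 37°C and 5% CO2. CellPathfinder machine-learning gating then sorted cells into Hoechst high-intensity objects or normal cells, normal cells into healthy, pyknosed or fragmented nuclei, and pyknosed cells into mitotic or apoptotic, with tubulin, mitochondrial-mass and membrane-permeability phenotypes given as per cents of healthy-nucleus cells.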

Fibroblast = experiment: Multiplex assay against human fibroblast; type: toxicity, cell-based; settings: number of replicates 2; procedure, shortened: as §1
[1] = 12 h, 1 µM, compound concentration 1 uM
[2] = 12 h, 10 µM, compound concentration 10 uM
[3] = 24 h, 1 µM, compound concentration 1 uM
[4] = 24 h, 10 µM, compound concentration 10 uM
[5] = 48 h, 1 µM, compound concentration 1 uM
[6] = 48 h, 10 µM, compound concentration 10 uM

CN(C)C/C=C/C(=O)Nc1ccc(C(=O)Nc2cccc(Nc3ncc(Cl)c(-c4c[nH]c5ccccc45)n3)c2)cc1
Population Apoptotic (%) (U2OS; [1]): 81% and 93% | Population Fragmented Nuclei (%) (U2OS; [1]): 12% and 3% | Population Healthy Nuclei (%) (U2OS; [1]): 53% and 73% | Population Hoechst High Intensity Objects (%) (U2OS; [1]): 0% | Population Membrane Permeable-Phenotype (%) (U2OS; [1]): 0% and 2% | Population Mitochondria Different-Phenotype (%) (U2OS; [1]): 0% and 4% | Population Mitotic Cells (%) (U2OS; [1]): 18% and 6% | Population Normal (%) (U2OS; [1]): 100% | Population Pyknosed Nuclei (%) (U2OS; [1]): 34% and 22% | Population Tubulin-Different-Phenotype (%) (U2OS; [1]): 64% and 72% | Population Apoptotic (%) (U2OS; [2]): 96% and 89% | Population Fragmented Nuclei (%) (U2OS; [2]): 17% and 9% | Population Healthy Nuclei (%) (U2OS; [2]): 35% and 56% | Population Hoechst High Intensity Objects (%) (U2OS; [2]): 0% | Population Membrane Permeable-Phenotype (%) (U2OS; [2]): 18% and 17% | Population Mitochondria Different-Phenotype (%) (U2OS; [2]): 4% and 11% | Population Mitotic Cells (%) (U2OS; [2]): 3% and 10% | Population Normal (%) (U2OS; [2]): 100% | Population Pyknosed Nuclei (%) (U2OS; [2]): 46% and 34% | Population Tubulin-Different-Phenotype (%) (U2OS; [2]): 40% and 48% | Population Apoptotic (%) (U2OS; [3]): 83% and 94% | Population Fragmented Nuclei (%) (U2OS; [3]): 17% and 9% | Population Healthy Nuclei (%) (U2OS; [3]): 31% and 40% | Population Hoechst High Intensity Objects (%) (U2OS; [3]): 0% and 1% | Population Mitochondria Different-Phenotype (%) (U2OS; [3]): 27% and 12% | Population Normal (%) (U2OS; [3]): 100% and 98% | Population Pyknosed Nuclei (%) (U2OS; [3]): 51% and 50% | Population Tubulin-Different-Phenotype (%) (U2OS; [3]): 100% and 77% | Population Apoptotic (%) (U2OS; [4]): 92% and 98% | Population Fragmented Nuclei (%) (U2OS; [4]): 21% and 11% | Population Healthy Nuclei (%) (U2OS; [4]): 18% and 31% | Population Hoechst High Intensity Objects (%) (U2OS; [4]): 0% and 1% | Population Membrane Permeable-Phenotype (%) (U2OS; [4]): 46% and 27% | Population Mitochondria Different-Phenotype (%) (U2OS; [4]): 23% and 31% | Population Mitotic Cells (%) (U2OS; [4]): 7% and 1% | Population Normal (%) (U2OS; [4]): 100% and 98% | Population Pyknosed Nuclei (%) (U2OS; [4]): 59% and 57% | Population Tubulin-Different-Phenotype (%) (U2OS; [4]): 61% and 54% | Population Apoptotic (%) (U2OS; [5]): 84% and 96% | Population Fragmented Nuclei (%) (U2OS; [5]): 17% and 10% | Population Healthy Nuclei (%) (U2OS; [5]): 14% and 18% | Population Hoechst High Intensity Objects (%) (U2OS; [5]): 0% and 2% | Population Membrane Permeable-Phenotype (%) (U2OS; [5]): 50% and 44% | Population Mitochondria Different-Phenotype (%) (U2OS; [5]): 50% and 48% | Population Normal (%) (U2OS; [5]): 100% and 97% | Population Pyknosed Nuclei (%) (U2OS; [5]): 67% and 70% | Population Tubulin-Different-Phenotype (%) (U2OS; [5]): 100% and 88% | Population Apoptotic (%) (U2OS; [6]): 99% and 95% | Population Fragmented Nuclei (%) (U2OS; [6]): 7% and 19% | Population Hoechst High Intensity Objects (%) (U2OS; [6]): 3% and 0% | Population Mitochondria Different-Phenotype (%) (U2OS; [6]): 67% and 100% | Population Mitotic Cells (%) (U2OS; [6]): 0% and 4% | Population Normal (%) (U2OS; [6]): 96% and 100% | Population Pyknosed Nuclei (%) (U2OS; [6]): 79% and 78% | Population Tubulin-Different-Phenotype (%) (U2OS; [6]): 89% and 100% | Population Apoptotic (%) (Fibroblast; [1]): 47% and 41% | Population Fragmented Nuclei (%) (Fibroblast; [1]): 6% and 9% | Population Healthy Nuclei (%) (Fibroblast; [1]): 61% and 63% | Population Hoechst High Intensity Objects (%) (Fibroblast; [1]): 0% | Population Membrane Permeable-Phenotype (%) (Fibroblast; [1]): 6% | Population Mitochondria Different-Phenotype (%) (Fibroblast; [1]): 9% and 8% | Population Mitotic Cells (%) (Fibroblast; [1]): 52% and 58% | Population Normal (%) (Fibroblast; [1]): 99% | Population Pyknosed Nuclei (%) (Fibroblast; [1]): 32% and 26% | Population Tubulin-Different-Phenotype (%) (Fibroblast; [1]): 29% and 25% | Total Cell Count (Fibroblast; [1]): 144 and 155 | Population Apoptotic (%) (Fibroblast; [2]): 50% and 66% | Population Fragmented Nuclei (%) (Fibroblast; [2]): 21% and 12% | Population Healthy Nuclei (%) (Fibroblast; [2]): 41% and 42% | Population Hoechst High Intensity Objects (%) (Fibroblast; [2]): 0% | Population Membrane Permeable-Phenotype (%) (Fibroblast; [2]): 21% and 22% | Population Mitochondria Different-Phenotype (%) (Fibroblast; [2]): 10% and 4% | Population Mitotic Cells (%) (Fibroblast; [2]): 50% and 33% | Population Normal (%) (Fibroblast; [2]): 99% | Population Pyknosed Nuclei (%) (Fibroblast; [2]): 36% and 44% | Population Tubulin-Different-Phenotype (%) (Fibroblast; [2]): 77% and 63% | Total Cell Count (Fibroblast; [2]): 180 and 169 | Population Apoptotic (%) (Fibroblast; [3]): 62% and 51% | Population Fragmented Nuclei (%) (Fibroblast; [3]): 12% and 10% | Population Healthy Nuclei (%) (Fibroblast; [3]): 54% and 55% | Population Hoechst High Intensity Objects (%) (Fibroblast; [3]): 0% | Population Membrane Permeable-Phenotype (%) (Fibroblast; [3]): 13% and 5% | Population Mitochondria Different-Phenotype (%) (Fibroblast; [3]): 12% and 11% | Population Mitotic Cells (%) (Fibroblast; [3]): 37% and 48% | Population Normal (%) (Fibroblast; [3]): 100% | Population Pyknosed Nuclei (%) (Fibroblast; [3]): 32% and 35% | Population Tubulin-Different-Phenotype (%) (Fibroblast; [3]): 37% and 33% | Total Cell Count (Fibroblast; [3]): 132 and 140 | Population Apoptotic (%) (Fibroblast; [4]): 79% and 84% | Population Fragmented Nuclei (%) (Fibroblast; [4]): 12% and 22% | Population Healthy Nuclei (%) (Fibroblast; [4]): 31% | Population Hoechst High Intensity Objects (%) (Fibroblast; [4]): 1% and 0% | Population Membrane Permeable-Phenotype (%) (Fibroblast; [4]): 23% and 16%
